Laboratory results taken from PMC2939154 (Nature, 2010).
Residue numbers refer to the chain shown, from its start. “Also recorded” adds a separate entry of the source. One block for each molecule: values may come before it. Ends that are not written are not given here.

Tests used:
[1] = biological target: N-terminal RCC1 methyltransferase (NRMT) (not stated (human or mouse cDNA cloned)) (UniProt Q9BV86); experiment: ITC
[2] = tested on: N-terminally methylated proteins; details: mouse spleen and cardiac lysates, anti-me3-SPK immunoprecipitation
NRMT [3] = biological target: T1, NRMT (Homo sapiens, UniProt Q9BV86); experiment: isothermal titration calorimetry; assay type: binding; details: ITC, 25OC, methyltransferase buffer pH 8.0
T1 sequence (Q9BV86 1-223): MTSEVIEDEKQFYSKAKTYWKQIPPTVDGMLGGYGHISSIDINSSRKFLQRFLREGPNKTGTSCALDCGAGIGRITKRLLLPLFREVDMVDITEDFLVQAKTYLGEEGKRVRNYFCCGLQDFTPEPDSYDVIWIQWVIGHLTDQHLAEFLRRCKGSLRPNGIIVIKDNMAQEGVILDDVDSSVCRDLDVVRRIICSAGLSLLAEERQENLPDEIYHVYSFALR
In short: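 Isothermal titration calorimetry of NRMT binding to peptide ligands: the wild-type RCC1 N-terminal peptide and a mutant peptide with Gln in place of Lys4. This tests whether Lys4 is needed for substrate binding. The readout is binding affinity.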

NRMT [4] = biological target: T1, NRMT; experiment: in vitro methylation assay of protein substrates by NRMT, immunoblot; assay type: biochemical; details: 50mM Tris, 50mM K Acetate, pH 8.0, 100 µM SAM, 1 h at 30°C
SPK-RCC1 = assay type: biochemical, human; details: in vitro methylation of SPK-RCC1
[5] = tested on: RCC1 methylation in 293LT cells; experiment: NRMT lentiviral knockdown and rescue in 293LT cells, immunoblot; assay type: cell-based; details: murine NRMT, not targeted by human shRNA

- Kd [1]: 70 µM
- dH [1]: -9.8 kcal/mol
Molecule: wild-type 12-residue RCC1 N-terminal peptide

Molecule: myosin light chain 3: mouse protein identified in anti-me3-SPK immunoprecipitates
- N-terminal methylation identified by MS [2]: N-terminally methylated

- ΔH (exothermic binding) (NRMT [3]): -9.8 kcal/mol
Molecule: H-SPKRIAKRRSPP

- in vitro methylation (enzyme FLAG-NRMT or His6-NRMT; substrate protein) (NRMT [4]): di-and trimethylates
B1: RCC1-His6: recombinant RCC1 with C-terminal His6 tag (protein)
chain: MSPKRIAKRRSPPADAIPKSKKVKVSHRSHSTEPGLVLTLGQGDVGQLGLGENVMERKKPALVSIPEDVVQAEAGGMHTVCLSKSGQVYSFGCNDEGALGRDTSVEGSEMVPGKVELQEKVVQVSAGDSHTAALTDDGRVFLWGSFRDNNGVIGLLEPMKKSMVPVQVQLDVPVVKVASGNDHLVMLTADGDLYTLGCGEQGQLGRVPELFANRGGRQGLERLLVPKCVMLKSRGSRGHVRFQDAFCGAYFTFAISHEGHVYGFGLSNYHQLGTPGTESCFIPQNLTSFKNSTKSWVGFSGGQHHTVCMDSEGKAYSLGRAEYGRLGLGEGAEEKSIPTLISRLPAVSSVACGASVGYAVTKDGRVFAWGMGTNYQLGTGQDEDAWSPVEMMGKQLENRVVLSVSSGGQHTVLLVKDKEQS
modifications: left off: His6, C-terminal, state not stated

B2: RCC1: regulator of chromosome condensation 1, Ran guanine nucleotide-exchange factor (protein, UniProt P18754 2-421, looked up)
Regulator of chromosome …: SPKRIAKRRSPPADAIPKSKKVKVSHRSHSTEPGLVLTLGQGDVGQLGLGENVMERKKPALVSIPEDVVQAEAGGMHTVCLSKSGQVYSFGCNDEGALGRDTSVEGSEMVPGKVELQEKVVQVSAGDSHTAALTDDGRVFLWGSFRDNNGVIGLLEPMKKSMVPVQVQLDVPVVKVASGNDHLVMLTADGDLYTLGCGEQGQLGRVPELFANRGGRQGLERLLVPKCVMLKSRGSRGHVRFQDAFCGAYFTFAISHEGHVYGFGLSNYHQLGTPGTESCFIPQNLTSFKNSTKSWVGFSGGQHHTVCMDSEGKAYSLGRAEYGRLGLGEGAEEKSIPTLISRLPAVSSVACGASVGYAVTKDGRVFAWGMGTNYQLGTGQDEDAWSPVEMMGKQLENRVVLSVSSGGQHTVLLVKDKEQS
- N-terminal methylation identified by MS [2]: N-terminally methylated

- in vitro methylation (enzyme FLAG-NRMT or His6-NRMT; substrate protein) (NRMT [4]): dimethylates
B3: PPK-RCC1-His6: RCC1 possessing a Pro2 residue, His6 tagged (protein, UniProt P18754 2-421, looked up, variant S2P)
Regulator of chromosome …: B2 Regulator of chromosome … with S1P
modifications: His6 tag

B4: RB: tumor suppressor protein RB; endogenous, or N-terminus fused to GFP (Fig. 3g) (protein, UniProt P06400 2-928, looked up)
Retinoblastoma-associated …: PPKTPRKTAATAAAAAAEPPAPPPPPPPEEDPEQDSGPEDLPLVRLEFEETEEPDFTALCQKLKIPDHVRERAWLTWEKVSSVDGVLGGYIQKKKELWGICIFIAAVDLDEMSFTFTELQKNIEISVHKFFNLLKEIDTSTKVDNAMSRLLKKYDVLFALFSKLERTCELIYLTQPSSSISTEINSALVLKVSWITFLLAKGEVLQMEDDLVISFQLMLCVLDYFIKLSPPMLLKEPYKTAVIPINGSPRTPRRGQNRSARIAKQLENDTRIIEVLCKEHECNIDEVKNVYFKNFIPFMNSLGLVTSNGLPEVENLSKRYEEIYLKNKDLDARLFLDHDKTLQTDSIDSFETQRTPRKSNLDEEVNVIPPHTPVRTVMNTIQQLMMILNSASDQPSENLISYFNNCTVNPKESILKRVKDIGYIFKEKFAKAVGQGCVEIGSQRYKLGVRLYYRVMESMLKSEEERLSIQNFSKLLNDNIFHMSLLACALEVVMATYSRSTSQNLDSGTDLSFPWILNVLNLKAFDFYKVIESFIKAEGNLTREMIKHLERCEHRIMESLAWLSDSPLFDLIKQSKDREGPTDHLESACPLNLPLQNNHTAADMYLSPVRSPKKKGSTTRVNSTANAETQATSAFQTQKPLKSTSLSLFYKKVYRLAYLRLNTLCERLLSEHPELEHIIWTLFQHTLQNEYELMRDRHLDQIMMCSMYGICKVKNIDLKFKIIVTAYKDLPHAVQETFKRVLIKEEEYDSIIVFYNSVFMQRLKTNILQYASTRPPTLSPIPHIPRSPYKFPSSPLRIPGGNIYISPLKSPYKISEGLPTPTKMTPRSRILVSIGESFGTSEKFQKINQMVCNSDRVLKRSAEGSNPPKPLKKLRFDIEGSDEADGSKHLPGESKFQQKLAEMTSTRTRMQKQKMNDSMDTSNKEEK
- in vitro methylation (enzyme FLAG-NRMT or His6-NRMT; substrate protein) (NRMT [4]): can methylate in vitro; also recorded: able to methylate

- in vitro methylation (enzyme FLAG-NRMT or His6-NRMT; substrate protein) (NRMT [4]): methylates RCC1-His6
B5: FLAG-NRMT: N-terminally FLAG-tagged NRMT (protein, UniProt Q9BV86 1-223, looked up)
N-terminal Xaa-Pro-Lys …: T1 sequence (Q9BV86 1-223)
modifications: N-terminal FLAG tag

B6: NRMT(Lys169): NRMT mutant at Asn169 (protein)
chain: TSEVIEDEKQFYSKAKTYWKQIPPTVDGMLGGYGHISSIDINSSRKFLQRFLREGPNKTGTSCALDCGAGIGRITKRLLLPLFREVDMVDITEDFLVQAKTYLGEEGKRVRNYFCCGLQDFTPEPDSYDVIWIQWVIGHLTDQHLAEFLRRCKGSLRPNGIIVIKDKMAQEGVILDDVDSSVCRDLDVVRRIICSAGLSLLAEERQENLPDEIYHVYSFALR
- methylation activity of NRMT mutant (SPK-RCC1): no activity

B7: myosin light chain 2: mouse protein identified in anti-me3-SPK immunoprecipitates (protein, UniProt P51667 2-166, looked up)
Myosin regulatory light chain …: APKKAKKRIEGGSSNVFSMFEQTQIQEFKEAFTIMDQNRDGFIDKNDLRDTFAALGRVNVKNEEIDEMIKEAPGPINFTVFLTMFGEKLKGADPEETILNAFKVFDPEGKGSLKADYVREMLTTQAERFSKEEIDQMFAAFPPDVTGNLDYKNLVHIITHGEEKD
- N-terminal methylation identified by MS [2]: N-terminally methylated

B8: murine NRMT-FLAG: murine NRMT-FLAG, not targeted by the human shRNA (protein, UniProt Q8R2U4 1-223, looked up)
N-terminal Xaa-Pro-Lys …: MTSEVIEDEKQFYSKAKTYWKQIPPTVDGMLGGYGHISNIDLNSSRKFLQRFLREGPNKTGTSCALDCGAGIGRITKRLLLPLFRVVDMVDVTEDFLAKAKTYLGEEGKRVRNYFCCGLQDFSPEPGSYDVIWIQWVIGHLTDQHLAEFLRRCKRGLRPNGIIVIKDNMAQEGVILDDVDSSVCRDLEVVRRIIRTAGLSLLAEERQENLPDEIYHVYSFALR
modifications: FLAG tag
- RCC1 methylation levels, rescue in NRMT knockdown cells [5]: rescues RCC1 methylation levels; also recorded: RCC1 methylation was rescued

B9: kelch-like protein 31: mouse protein identified in anti-me3-SPK immunoprecipitates (protein, UniProt Q8BWA5 2-634, looked up)
Kelch-like protein 31: APKKKTIKKNKAEINEMTIIVEDSPLSKLNALNGLLEGSNSLSCVSSELTDTSYGPNLLEGLSKMRQESFLCDLVIGTKTKSFDVHKSVMASCSEYFYNILKNDPSTKRVDLNDIAPLGLATVIAYAYTGKLTLSLYTIGSIISAAVYLQIHTLVKMCSDFLIREISVENCMYVVNIAETYSLKNAKATAQKFIRDNFIEFAESEQFMKLTFEQINELLVDDDLQLPSELVAFQIAMKWLEFDQKRVKHAADLLSNIRFGTISAQDLVNYVQTVPRMMQDADCHKLLVDAMNYHLLPYHQNTLQSRRTRIRGGCRVLITVGGRPGLTEKSLSRDILYRDPENGWSKLTEMPAKSFNQCVAVMDGFLYVAGGEDQNDARNQAKHAVSNFCRYDPRFNTWIHLGSMNQKRTHFSLSVFNGLLYAVGGRNSEGSLASLECYVPSTNQWQPKAPLEVARCCHASAVADGRVIVTGGYIGSAYSRSVCAYDPALDAWQELPQLSTPRGWHCAVALGDRLYVMGGSQLGPRGERVDVLTVESFSPAARQWSFVAPLPVGVSTAGVSALHGRAYLLGGWNEGDKKYKKCIQCFNPELNEWTEDDELPEATVGVSCCTLAMPNSVSRESRASSVSSVPVSI
- N-terminal methylation identified by MS [2]: N-terminally methylated
